# From ChEMBL document CHEMBL1135512 (J Med Chem, 2002)
# How the values were obtained:
# Plasmodium falciparum [1] = test: Percent reversal against Plasmodium falciparum W2 at 1 uM DEEA; format: functional
# Plasmodium falciparum [2] = test: Accumulation coefficient of chloroquine at 1 uM-10 uM of DEEA against Plasmodium falciparum W2;Range is from 30-32; format: functional
# In short: (§1)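 W2 infected erythrocytes were suspended in RPMI 1640 with 25 mM HEPES and 25 mM NaHCO3 (2% parasitemia, 2% hematocrit). They were mixed over silicone oil with buffer holding [3H]CQ (26 Ci/mmol) plus DEEA at 1 or 10 μM. Incubation was 1 h at 37 °C under 10% O2/6% CO2/84% N2, followed by 1 min centrifugation. Ratio = parasite [3H]CQ (infected minus uninfected cells) / same-volume buffer.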
# [3] = Cytotoxicity against Chinese hamster ovary cells; format: cell-based, Cricetulus griseus
# In short: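 Cells were then exposed to graded drug concentrations for 48 h at 37 °C, 5% CO2. MTT (1 mg/mL in PBS) was added for 3 h, and formazan was dissolved in DMSO and read at 570/630 nm. IC50 came from nonlinear regression versus drug-free wells.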
# [4] = Dissociation constant (pKa); format: physicochemical
# [5] = Partition coefficient (logD7.0); format: physicochemical; settings: octanol/water
# Plasmodium falciparum [6] = test: In vitro inhibitory activity against multidrug-resistant Plasmodium falciparum W2 Indochina; format: functional, organism-based
# In short: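 Clone W2 (Indochina), sorbitol-synchronized, was grown in RPMI 1640 with 10% human serum, 25 mM HEPES and 25 mM NaHCO3, at final parasitemia 0.5% and hematocrit 1.5%. The drug was present for 48 h at 37 °C under 10% O2/6% CO2/84% N2. Growth was read as 3H-hypoxanthine uptake (1 μCi/well). IC50 came from nonlinear regression of log-dose/response as the geometric mean with 95% CI.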
# [7] = In vitro hemolytic concentration on uninfected erythrocytes.; format: functional, Homo sapiens
# In short: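 Washed A+ human erythrocytes were held at 1.5% hematocrit in RPMI 1640 with 10% human serum, 25 mM HEPES and 25 mM NaHCO3. Drug (2 mM to 1 μM final, triplicate) was added for 42 h at 37 °C under 10% O2/6% CO2. Released hemoglobin in supernatant was measured with TMB/H2O2 at 455 nm. HC50 is relative to 5% saponin lysis, by nonlinear regression.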
# Plasmodium falciparum [8] = test: Concentration required to reduce chloroquine IC50 by 50%; format: functional, organism-based
# In short: (§2)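 Synergy isotopic microtest on sorbitol-synchronized W2 (Indochina) and 3D7 in RPMI 1640 with 10% human serum, HEPES/NaHCO3, parasitemia 0.5%, hematocrit 1.5%. CQ was combined with subinhibitory fixed DEEA concentrations, and 3H-hypoxanthine was added for 48 h at 37 °C under 10% O2/6% CO2/84% N2. Reversal IC50 is the DEEA concentration halving CQ IC50, found by nonlinear regression of log-dose/IC50.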
# [9] = Partition coefficient (logP); format: physicochemical; settings: octanol/water
# Plasmodium falciparum [10] = test: Accumulation coefficient of chloroquine at 1 uM-10 um of DEEA against Plasmodium falciparum W2;Range is from 112-298; format: functional; in short: as §1
# Plasmodium falciparum [11] = test: Accumulation coefficient of chloroquine at 1 uM-10 uMof DEEA against Plasmodium falciparum W2; format: functional; in short: as §1
# Plasmodium falciparum [12] = test: Accumulation coefficient of chloroquine at 1 uM-10 uM of DEEA against Plasmodium falciparum 3D7; format: functional
# Plasmodium falciparum [13] = test: Accumulation coefficient of chloroquine at 1 uM-10 uM of DEEA against Plasmodium falciparum W2; Range is from 22-29; format: functional; in short: as §1
# Plasmodium falciparum [14] = test: Accumulation coefficient of chloroquine at 1 uM-10 uM of DEEA against Plasmodium falciparum W2; format: functional; in short: as §1
# Plasmodium falciparum [15] = test: Accumulation coefficient of chloroquine at 1 uM-10 uM of DEEA against Plasmodium falciparum W2; Range is from 50-159; format: functional; in short: as §1
# [16] = pKa of the compound; format: physicochemical
# Plasmodium falciparum [17] = test: Accumulation coefficient of chloroquine at 1 uM-10 uM of DEEA against Plasmodium falciparum W2; Range is from 61-242; format: functional; in short: as §1
# Plasmodium falciparum [18] = test: Concentration required to reduce chloroquine IC50 by 50%; Antagonist; format: functional, organism-based; in short: as §2
# Plasmodium falciparum [19] = test: Accumulation coefficient of chloroquine at 1 uM-10 uM of DEEA against Plasmodium falciparum W2; Range is from 23-30; format: functional
# Plasmodium falciparum [20] = test: Accumulation coefficient of chloroquine at 1 uM-10 uM of DEEA against Plasmodium falciparum W2; Range is from 37-42; format: functional; in short: as §1
# Plasmodium falciparum [21] = test: Accumulation coefficient of chloroquine at 1 uM-10 uM of DEEA against Plasmodium falciparum W2;Range is from 16-25; format: functional; in short: as §1
# Plasmodium falciparum [22] = test: Accumulation coefficient of chloroquine at 1 uM-10 uM of DEEA against Plasmodium falciparum W2; Range is from 14-56; format: functional; in short: as §1
# Plasmodium falciparum [23] = test: Accumulation coefficient of chloroquine at 1 uM-10 uM of DEEA against Plasmodium falciparum W2;Range is from 30-23; format: functional; in short: as §1
# Plasmodium falciparum [24] = test: Accumulation coefficient of chloroquine at 1 uM-10 uM of DEEA against Plasmodium falciparum W2; Range is from 50-66; format: functional; in short: as §1
# Plasmodium falciparum [25] = test: Percent reversal against Plasmodium falciparum W2 at 1 uM DEEA
SMILES,Reversal (Plasmodium falciparum [1]) [%],Cytotoxicity [3] [µM],pKa [4],"logD ([5]; pH 7, read-out: logD)",HC50 [7] [µM],IC50 (Plasmodium falciparum [8]; Plasmodium falciparum) [µM],logP ([9]; read-out: logP),IC50 (Plasmodium falciparum [6]; Plasmodium falciparum) [µM],Accumulation coefficient (Plasmodium falciparum [14]),other results
CN(C)C(=O)C1C2c3ccccc3C(c3ccccc32)C1C(=O)N(C)C (stereo in doubt; 17),3,1558,-1.34,1.7,>2000,9,1.7,–,–,Accumulation coefficient (Plasmodium falciparum [2]): 32; IC50 (Plasmodium falciparum [6]): 12.4 µM
CN(C)CC1C2c3ccccc3C(c3ccccc32)C1CN(C)C (stereo in doubt; 19),80,> 2000,–,–,–,–,–,–,–,IC50 (Plasmodium falciparum [6]): 4 µM; Accumulation coefficient (Plasmodium falciparum [10]): 298; IC50 (Plasmodium falciparum [8]): 0.4 µM
CCN(CC)CCCC(C)Nc1ccnc2cc(Cl)ccc12 (stereo not drawn) [CHLOROQUINE],0,–,–,–,–,–,–,0.9,–,Accumulation coefficient (Plasmodium falciparum [11]): 18; Accumulation coefficient (Plasmodium falciparum [12]): 191
NC(=O)C1C2c3ccccc3C(c3ccccc32)C1C(N)=O (stereo not drawn),0,> 2000,-0.96,0.86,>2000,50,0.86,44,–,Accumulation coefficient (Plasmodium falciparum [13]): 29
CC1C2c3ccccc3C(c3ccccc32)C1CN(C)C (stereo not drawn),60,711,8.99,2.25,1402,0.4,4.24,30,62,–
O=C(NCc1ccccc1)C1=CC2c3ccccc3C1c1ccccc12,0,> 2000,–,4.41,>2000,23,4.41,50,46,–
NCC1C2c3ccccc3C(c3ccccc32)C1CN (stereo not drawn),7,465,–,–,>2000,12.5,–,8,–,Accumulation coefficient (Plasmodium falciparum [15]): 159; logD ([5]; pH 7): -3.27; pKa [16]: 10.1; logP [9]: 1.89
CN(C)CC1=C(CN(C)C)C2c3ccccc3C1c1ccccc12,55,920,8.66,1.26,>2000,0.8,3.34,2.5,–,Accumulation coefficient (Plasmodium falciparum [17]): 242
COC(=O)C1C2c3ccccc3C(c3ccccc32)C1C(=O)N(C)C (stereo not drawn),0,> 2000,-1.65,2.47,>2000,–,2.47,32,–,IC50 (Plasmodium falciparum [18]): Antagonist; Accumulation coefficient (Plasmodium falciparum [19]): 30
CC(CN1c2ccccc2Sc2ccccc21)N(C)C (stereo not drawn) [PROMETHAZINE],67,702,8.89,1.96,618,0.4,3.86,20,–,Accumulation coefficient (Plasmodium falciparum [20]): 42
CN(C)C1CC2c3ccccc3C1c1ccccc12 (stereo not drawn),60,> 2000,8.67,2,>2000,0.8,3.67,9.3,219,–
CN(C)C=NC(=O)C1C2c3ccccc3C(c3ccccc32)C1C(=O)N=CN(C)C (stereo not drawn),0,820,–,1.6,>2000,30,1.6,33,–,Accumulation coefficient (Plasmodium falciparum [21]): 25
CN(C)CC1C2c3ccccc3C(c3ccccc32)C1CO (stereo not drawn),66,> 2000,8.86,0.96,>2000,0.6,2.82,36,–,Accumulation coefficient (Plasmodium falciparum [22]): 56
CN(C)C(=O)C1=C(C(=O)N(C)C)C2c3ccccc3C1c1ccccc12,0,> 2000,–,2.15,>2000,> 50,2.15,36.5,–,Accumulation coefficient (Plasmodium falciparum [23]): 30
c1ccc2c(c1)C1c3ccccc3C2C2CNCC12 (stereo not drawn),80,1110,10.2,0,>2000,0.2,2.98,10,322,–
COc1ccc(CCN(C)CCCC(C#N)(c2ccc(OC)c(OC)c2)C(C)C)cc1OC (stereo not drawn),57,–,8.29,–,861,0.8,–,13.4,97,–
CNC1(C)C2CCC(C2)C1(C)C (stereo not drawn) [MECAMYLAMINE],15,–,11,-0.4,–,6,–,91.4,45,logP [9]: 2.13
CC1C2c3ccccc3C(c3ccccc32)C1C(=O)Nc1cccnc1 (stereo not drawn),0,93,4.14,3.85,>2000,–,3.85,164,10,–
CN(C)C(=O)C1C2c3ccccc3C(c3ccccc32)C1C(=O)N(C)C (stereo in doubt; 4),0,> 2000,–,–,–,–,–,–,–,IC50 (Plasmodium falciparum [6]): 35.5 µM
CN(C)CC1=CC2c3ccccc3C1c1ccccc12,65,1427,8.04,2.61,1630,0.5,3.68,4,53,–
CNCC1CC2c3ccccc3C1c1ccccc12 (stereo not drawn),80,515,10.2,0.63,1090,0.3,3.66,8,210,–
O=C(NCCCCCCCCCCNC(=O)C1=CC2c3ccccc3C1c1ccccc12)C1=CC2c3ccccc3C1c1ccccc12,0,> 2000,-1.14,–,>2000,–,–,8,34,logD [5]: 9.16; logP [9]: 9.16
CC1C2c3ccccc3C(c3ccccc32)C1C[N+](C)(C)C.[I-] (stereo not drawn),37,> 2000,–,1.32,>2000,3.5,1.32,16,192,–
CN(C)CC1C2c3ccccc3C(c3ccccc32)C1COC(=O)N(C)C (stereo not drawn),25,758,8.99,1,1563,1.6,2.99,21,–,Accumulation coefficient (Plasmodium falciparum [24]): 66
CN(C)CC1C2c3ccccc3C(c3ccccc32)C1CN(C)C (stereo in doubt; 5),–,1035,9.19,0,>2000,0.25,3.41,2,–,Reversal (Plasmodium falciparum [25]): 80%
